Experimental data: ChEMBL document CHEMBL4376883, “Discovery and Optimization of Small Molecules Targeting the Protein-Protein Interaction of Heat Shock Protein 90 (Hsp90) and Cell Division Cycle 37 as Orally Active Inhibitors for the Treatment of Colorectal Cancer” (J Med Chem, 2020)
One block for each compound: values may come before it.

What was measured:
[1] = biological target: Heat shock protein HSP 90-beta/Hsp90 co-chaperone Cdc37 (Homo sapiens) (UniProt P08238+Q16543); test: Inhibition of His-tagged HSP90/GST-tagged Cdc37 (unknown origin) protein-protein interaction at 100 uM measured after 1 hr by HTRF assay relative to control; format: protein-complex assay
Method in brief: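 His-Hsp90 and GST-Cdc37 were premixed at a final 80 nM in PBS with 200 mM KF, pH 7.4. Compound was added and the mix incubated 1 h at 37 °C, then read by HTRF. Inhibition rate was taken at 100 μM compound.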

Heat shock protein HSP90 [2] = biological target: T1, Heat shock protein HSP90 (Homo sapiens, UniProt P07900+P08238); test: Binding affinity to recombinant […] biotinylated-HSP90 N-terminal domain (9 to 236 residues) (unknown origin) expressed in Escherichia coli BL21 (DE3) by biolayer interferometry
Method in brief: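 Biotinylated Hsp90 (100 µg/mL) loaded onto streptavidin sensors prewetted 10 min in PBS with 0.05% BSA and 0.01% Tween 20. Analyte binding measured at 28 °C. Double reference subtraction applied; data fitted to a 1:1 model with K_D = K_off/K_on.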

[3] = Permeability of the compound at pH 7.4 by PAMPA; format: ADME; conditions: read-out: permeability
Method in brief: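 Permeability coefficient (Pe) was measured at pH 7.4 by double-sink PAMPA.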

[4] = Distribution coefficient, log D of the compound at pH 7.4 by potentiometric titration method; format: physicochemical; conditions: octanol/water
Method in brief: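 log D at pH 7.4 measured by potentiometric titration on a Gemini Profiler.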

[5] = Stability of the compound in human plasma assessed as parent compound remaining at 1 uM measured after 60 mins by LC-MS/MS analysis; format: ADME, cell-free; conditions: read-out: Stability
Method in brief: (§1)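 Compound diluted from 10 mM DMSO stock to 1 μM in mouse or human plasma and held at 37 °C in a water bath. Reactions were stopped with acetonitrile at 0, 10, 30, 60 and 90 min. Parent compound was quantified by LC-MS/MS as % remaining.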

Heat shock protein HSP90 [6] = biological target: T1, Heat shock protein HSP90; test: Inhibition of recombinant full-length HSP90 ATPase activity N-terminal domain (9 to 236 residues) (unknown origin) expressed in Escherichia coli BL21 (DE3) measured after 1 hr by ADP hunter plus assay
[7] = Stability of the compound in mouse plasma assessed as parent compound remaining at 1 uM measured after 90 mins by LC-MS/MS analysis; format: ADME, cell-free; conditions: read-out: Stability; method in brief: as §1
[8] = Stability of the compound in human plasma assessed as parent compound remaining at 1 uM measured after 10 mins by LC-MS/MS analysis; format: ADME, cell-free; conditions: read-out: Stability; method in brief: as §1
HCT-116 = test: Antiproliferative activity against human HCT116 cells measured after 72 hrs by CCK8 assay; format: functional, cell-based; conditions: HCT-116, 72 h
Method in brief: (§2)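 Cells grown in RPMI 1640 with 10% FBS at 37 °C, 5% CO2; STR-authenticated and mycoplasma-checked. Seeded at 3000-5000 cells/well and left 24 h. Serial compound dilutions added for 72 h, with matched DMSO as control. Viability read by CCK8 kit using the standard protocol. IC50 values derived from at least three parallel experiments.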

[9] = Stability of the compound in mouse plasma assessed as parent compound remaining at 1 uM measured after 10 mins by LC-MS/MS analysis; format: ADME, cell-free; conditions: read-out: Stability; method in brief: as §1
[10] = Half life in mouse liver microsomes at 10 uM preincubated for 5 mins followed by NADPH addition by LC-MS/MS analysis; format: ADME, Microsome
Method in brief: (§3)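 Compound at 10 µM preincubated 5 min at 37 °C with human or mouse liver microsomes (0.5 mg/mL) in 100 mM phosphate, pH 7.4. Reaction started with 1 mM NADPH, stopped with cold acetonitrile, centrifuged and analysed by LC-MS/MS.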

[11] = Half life in human liver microsomes at 10 uM preincubated for 5 mins followed by NADPH addition by LC-MS/MS analysis; format: ADME, Microsome; method in brief: as §3
[12] = Clearance in human liver microsomes at 10 uM preincubated for 5 mins followed by NADPH addition by LC-MS/MS analysis; format: ADME, Microsome; conditions: read-out: CLH; method in brief: as §3
[13] = Stability of the compound in human plasma assessed as parent compound remaining at 1 uM measured after 90 mins by LC-MS/MS analysis; format: ADME, cell-free; conditions: read-out: Stability; method in brief: as §1
A549 = test: Antiproliferative activity against human A549 cells measured after 72 hrs by CCK8 assay; format: functional, cell-based; conditions: A549, 72 h; method in brief: as §2
[14] = Stability of the compound in mouse plasma assessed as parent compound remaining at 1 uM measured after 30 mins by LC-MS/MS analysis; format: ADME, cell-free; conditions: read-out: Stability; method in brief: as §1
[15] = Stability of the compound in mouse plasma assessed as parent compound remaining at 1 uM measured after 60 mins by LC-MS/MS analysis; format: ADME, cell-free; conditions: read-out: Stability; method in brief: as §1
L02 = test: Cytotoxicity against human L02 cells measured after 72 hrs by CCK8 assay; format: functional, cell-based; conditions: L02, 72 h; method in brief: as §2
[16] = Clearance in mouse liver microsomes at 10 uM preincubated for 5 mins followed by NADPH addition by LC-MS/MS analysis; format: ADME, Microsome; conditions: read-out: CLH; method in brief: as §3
[17] = Stability of the compound in human plasma assessed as parent compound remaining at 1 uM measured after 30 mins by LC-MS/MS analysis; format: ADME, cell-free; conditions: read-out: Stability; method in brief: as §1
Heat shock protein HSP90 [18] = biological target: T1, Heat shock protein HSP90; test: Binding affinity to recombinant […] HSP90 N-terminal domain (9 to 236 residues) (unknown origin) expressed in Escherichia coli BL21 (DE3) by isothermal calorimetric method
Method in brief: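 ITC: 50 µM Hsp90 in the cell and 300 µM compound in the syringe, both in 20 mM Tris-HCl, 150 mM NaCl, pH 7.4. Nineteen injections at 180 s intervals with stirring at 1000 rpm.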

[19] = Stability of the compound in human plasma assessed as parent compound remaining at 1 uM measured immediately by LC-MS/MS analysis; format: ADME, cell-free; conditions: read-out: Stability; method in brief: as §1
[20] = Stability of the compound in mouse plasma assessed as parent compound remaining at 1 uM measured immediately by LC-MS/MS analysis; format: ADME, cell-free; conditions: read-out: Stability; method in brief: as §1
Heat shock protein HSP90 [21] = biological target: T1, Heat shock protein HSP90; test: Binding affinity to recombinant […] HSP90 N-terminal domain (9 to 236 residues) (unknown origin) expressed in Escherichia coli BL21 (DE3) assessed as change in melting temperature by SYPRO dye based thermal shift assay
Method in brief: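 Hsp90 N-terminal domain (10 µM) mixed with compound at 200, 100, 50 or 10 µM in 1× PBS, pH 8.0, with 6× SYPRO Orange. Heated from room temperature to 99 °C at 1 °C/min; fluorescence read at 492 nm excitation and 610 nm emission.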

Structure (SMILES): CCC(CC)Nc1nccc(Nc2ccc(N(CC(=O)O)S(=O)(=O)c3c(C)cc(C)cc3C)cc2)n1
- inhibition [1]: < 50%

Structure (SMILES): CNc1nccc(Nc2ccc(N(CC(=O)OC)S(=O)(=O)c3c(C)cc(C)cc3C)cc2)n1
- inhibition [1]: < 50%

Structure (SMILES): COC(=O)CN(c1ccc(Nc2ccnc(NC3CC3)n2)cc1)S(=O)(=O)c1c(C)cc(C)cc1C
- inhibition [1]: < 50%

Structure (SMILES): CNc1nccc(Nc2ccc(N(CC(=O)O)S(=O)(=O)c3c(C)cc(C)cc3C)cc2)n1
- inhibition [1]: < 50%

Structure (SMILES): Cc1cc(C)c(S(=O)(=O)N(Cc2ccc(C(=O)O)cc2)c2ccc(Nc3ccnc(N4CCCC4)n3)cc2)c(C)c1
- inhibition [1]: 52.8%

Structure (SMILES): CCNc1nccc(Nc2ccc(N(CC(=O)OC)S(=O)(=O)c3c(C)cc(C)cc3C)cc2)n1
- inhibition [1]: < 50%

Structure (SMILES): Cc1cc(C)c(S(=O)(=O)N(CC(=O)O)c2ccc(Nc3ccnc(N4CCCC4)n3)cc2)c(C)c1
- Kd (Heat shock protein HSP90 [2]): 7.41 µM
- Papp [3]: 70.4 ×10⁻⁶ cm/s
- logD [4]: 1.67
- remaining at 1 h, 1 µM [5]: 76%
- IC50 (Heat shock protein HSP90 [6]): > 100 µM
- remaining at 1.5 h, 1 µM [7]: 59%
- remaining at 10 min, 1 µM [8]: 101%
- IC50 (HCT-116): 10.2 µM
- remaining at 10 min, 1 µM [9]: 100%
- half-life at 10 µM [10]: 16.8 min
- half-life at 10 µM [11]: 30.4 min
- microsomal CLint at 10 µM [12]: 32.6 µL/min/mg
- remaining at 1.5 h, 1 µM [13]: 62%
- IC50 (A549): 55.7 µM
- remaining at 0.5 h, 1 µM [14]: 86%
- remaining at 1 h, 1 µM [15]: 71%
- IC50 (L02): > 50 µM
- microsomal CLint at 10 µM [16]: 59 µL/min/mg
- remaining at 0.5 h, 1 µM [17]: 92%
- Kd (Heat shock protein HSP90 [18]): 7.81 µM
- remaining at 0 min, 1 µM [19]: 100%
- remaining at 0 min, 1 µM [20]: 100%

Structure (SMILES): COC(=O)CN(c1ccc(Nc2ccnc(N3CCN(C)CC3)n2)cc1)S(=O)(=O)c1c(C)cc(C)cc1C
- inhibition [1]: 70.1%

Structure (SMILES): Cc1cc(C)c(S(=O)(=O)N(CC(=O)NO)c2ccc(Nc3ccnc(N4CCNCC4)n3)cc2)c(C)c1
- Kd (Heat shock protein HSP90 [2]): 2.66 µM
- Papp [3]: 44.1 ×10⁻⁶ cm/s
- ΔTm (Heat shock protein HSP90 [21]): 1.59 °C
- logD [4]: 0.82
- IC50 (Heat shock protein HSP90 [6]): > 100 µM
- inhibition [1]: 96.2%
- IC50 (HCT-116): 3.94 µM
- IC50 (A549): 16.2 µM
- IC50 (L02): 21.9 µM
- Kd (Heat shock protein HSP90 [18]): 5.49 µM

Further lines, results first:

- inhibition [1]: 79.1%
Structure (SMILES): COC(=O)CN(c1ccc(Nc2ccnc(N3CCCCC3)n2)cc1)S(=O)(=O)c1c(C)cc(C)cc1C

- inhibition [1]: 46.7%
Structure (SMILES): O=S(=O)(Nc1ccc(Nc2ccnc(N3CCCC3)n2)cc1)c1ccc2ccccc2c1

- inhibition [1]: < 50%
Structure (SMILES): Cc1cc(C)c(S(=O)(=O)N(CC(=O)O)c2ccc(Nc3ccnc(N4CCCCCC4)n3)cc2)c(C)c1

- inhibition [1]: 36.2%
Structure (SMILES): COc1ccc(S(=O)(=O)Nc2ccc(Nc3ccnc(N4CCCC4)n3)cc2)c(OC)c1

- inhibition [1]: < 20%
Structure (SMILES): O=S(=O)(Nc1ccc(Nc2ccnc(N3CCCC3)n2)cc1)c1ccc(C(F)(F)F)cc1

- inhibition [1]: < 50%
Structure (SMILES): Cc1cc(C)c(S(=O)(=O)N(Cc2ccc(Cl)cc2)c2ccc(Nc3ccnc(N4CCCC4)n3)cc2)c(C)c1

- inhibition [1]: < 20%
Structure (SMILES): CC(C)(C)c1ccc(S(=O)(=O)Nc2ccc(Nc3ccnc(N4CCCC4)n3)cc2)cc1

- Kd (Heat shock protein HSP90 [2]): 21.1 µM
- Papp [3]: 65.9 ×10⁻⁶ cm/s
- logD [4]: 4.82
- inhibition [1]: 56.3%
Structure (SMILES): COc1cc(S(=O)(=O)Nc2ccc(Nc3ccnc(N4CCCC4)n3)cc2)c(C)cc1C
